Active and inactive are the calls of the source. The rule behind the calls is not given here. Residues, ends and D or L forms follow the SMILES beside them. *: point of attachment. NHBn = c1ccc(CN*)cc1; Bn = c1ccc(C*)cc1 Bounds are passed on as bounds.

Series [1] in a line: Inhibition of chymotrypsin-like activity of human 20s proteasome beta5 subunit in human erythrocyte assessed as hydrolysis of Ac-WLA-AMC fluorogenic substrate.
The nature of series [2]: (§1) Inhibition of TNF-alpha-induced NF-kappaB activation in human HEK293 cells after 3 hrs by luciferase reporter gene assay. In kind it is cell-based. As to conditions: HEK293, 3 h. The essentials:
(§2)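 NF-κB-luciferase reporter in HEK293 cells (10,000 per well). Cells were pre-incubated with compound for 1 h, then stimulated with 10 ng/ml TNF-α for 3 h with compound still present. IC50 and percentage inhibition were reported as means of at least three independent experiments.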
In general terms: A reporter such as luciferase makes a cellular process visible.

Another series concerns HEK293. The description is as §1. In kind it is cell-based. The arrangement: concentration or dose not given beside the values. As to conditions: dose or concentration not given here. Put shortly:
as §2

Series [3] is described as follows: Cytotoxicity against human Calu6 cells assessed as cellular ATP level after 72 hrs by luminescence-based ATPlite assay. In kind it is cell-based, Calu-6. Conditions: read-out: LC50. The essentials:
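Calu6 cells, 2000 per well, incubated with compound for 72 h. Viability read as cellular ATP by luminescence (ATPlite). Values are means of at least three independent experiments.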
Background: Cellular ATP, detected with luciferase, serves as a proxy for viable cell number.

The nature of series [4]: Inhibition of chymotrypsin-like activity of human 20s proteasome beta-1 subunit in human erythrocyte assessed as hydrolysis of Ac-WLA-AMC fluorogenic substrate.
The nature of series [5]: Inhibition of chymotrypsin-like activity of human 20s proteasome beta2 subunit in human erythrocyte assessed as hydrolysis of Ac-WLA-AMC fluorogenic substrate.
In series [6] the target is Cathepsin B (Homo sapiens) (UniProt P07858). Nature of the series: Inhibition of human cathepsin B at 100uM.
For series [7], the target named is Procathepsin L (Homo sapiens) (UniProt P07711). Nature of the series: Inhibition of human cathepsin L at 100uM.
Series [8] addresses T1, Coagulation factor XII (Homo sapiens) (UniProt P00748).
T1 sequence (whole entry): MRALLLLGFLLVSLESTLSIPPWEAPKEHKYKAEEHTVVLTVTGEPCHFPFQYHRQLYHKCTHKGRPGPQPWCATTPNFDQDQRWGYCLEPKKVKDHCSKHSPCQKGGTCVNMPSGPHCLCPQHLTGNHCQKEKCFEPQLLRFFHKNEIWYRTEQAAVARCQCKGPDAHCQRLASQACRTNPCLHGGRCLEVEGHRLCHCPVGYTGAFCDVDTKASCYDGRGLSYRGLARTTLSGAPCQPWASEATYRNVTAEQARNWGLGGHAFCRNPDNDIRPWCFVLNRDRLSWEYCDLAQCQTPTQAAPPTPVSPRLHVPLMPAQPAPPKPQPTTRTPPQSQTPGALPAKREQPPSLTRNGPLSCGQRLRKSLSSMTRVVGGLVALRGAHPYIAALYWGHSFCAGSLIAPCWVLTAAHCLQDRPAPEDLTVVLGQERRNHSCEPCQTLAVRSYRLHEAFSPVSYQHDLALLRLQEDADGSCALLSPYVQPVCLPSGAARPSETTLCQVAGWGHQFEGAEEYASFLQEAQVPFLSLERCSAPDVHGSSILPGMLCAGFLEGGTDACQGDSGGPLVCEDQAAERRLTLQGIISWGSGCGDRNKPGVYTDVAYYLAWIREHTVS
The series is described as follows: Inhibition of human coagulation factor beta 12a at 100 uM.

The species named for series [9] is Homo sapiens. The series is described as follows: Inhibition of human chymotrypsin at 100 uM.
The species named for series [10] is Homo sapiens. Nature of the series: Inhibition of human elastase at 100 uM.
The target in series [11] is Plasminogen (Homo sapiens) (UniProt P00747). The series is described as follows: Inhibition of human plasmin at 100 uM.
In series [12] the target is Prothrombin (Homo sapiens) (UniProt P00734). The series is described as follows: Inhibition of human thrombin at 100 uM.
Series [13] addresses Tissue-type plasminogen activator (Homo sapiens) (UniProt P00750). The series is described as follows: Inhibition of tissue plasminogen activator at 100 uM.
A further series concerns the target Trypsin (Homo sapiens) (UniProt P07477+P07478+P35030). The series is described as follows: Inhibition of human trypsin at 100 uM. It counts as protein assay.
Series [14] addresses T2, Calpain-1 catalytic subunit (Homo sapiens) (UniProt P07384).
T2 sequence (whole entry): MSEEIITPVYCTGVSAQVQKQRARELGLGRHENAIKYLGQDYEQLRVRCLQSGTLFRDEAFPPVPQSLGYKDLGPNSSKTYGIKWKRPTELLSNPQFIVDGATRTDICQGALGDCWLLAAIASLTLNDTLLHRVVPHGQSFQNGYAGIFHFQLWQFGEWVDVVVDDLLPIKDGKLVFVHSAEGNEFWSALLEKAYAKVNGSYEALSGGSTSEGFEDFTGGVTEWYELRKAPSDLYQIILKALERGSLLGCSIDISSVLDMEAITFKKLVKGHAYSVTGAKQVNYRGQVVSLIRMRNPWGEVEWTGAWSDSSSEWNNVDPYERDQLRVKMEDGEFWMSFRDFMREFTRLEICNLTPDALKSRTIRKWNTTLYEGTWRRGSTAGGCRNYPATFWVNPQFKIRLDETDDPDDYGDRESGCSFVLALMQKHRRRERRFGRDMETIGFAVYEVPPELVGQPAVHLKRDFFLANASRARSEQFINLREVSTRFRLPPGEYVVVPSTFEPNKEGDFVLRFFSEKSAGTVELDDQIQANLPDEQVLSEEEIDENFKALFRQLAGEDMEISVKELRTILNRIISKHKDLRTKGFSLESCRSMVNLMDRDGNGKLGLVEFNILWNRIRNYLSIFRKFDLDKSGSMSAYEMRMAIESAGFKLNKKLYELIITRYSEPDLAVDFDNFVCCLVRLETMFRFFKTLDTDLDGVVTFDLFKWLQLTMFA
Nature of the series: Inhibition of human calpain 1 at 100 uM.

Chain of Plasminogen (Homo sapiens) (P00747 97-580 limits assumed): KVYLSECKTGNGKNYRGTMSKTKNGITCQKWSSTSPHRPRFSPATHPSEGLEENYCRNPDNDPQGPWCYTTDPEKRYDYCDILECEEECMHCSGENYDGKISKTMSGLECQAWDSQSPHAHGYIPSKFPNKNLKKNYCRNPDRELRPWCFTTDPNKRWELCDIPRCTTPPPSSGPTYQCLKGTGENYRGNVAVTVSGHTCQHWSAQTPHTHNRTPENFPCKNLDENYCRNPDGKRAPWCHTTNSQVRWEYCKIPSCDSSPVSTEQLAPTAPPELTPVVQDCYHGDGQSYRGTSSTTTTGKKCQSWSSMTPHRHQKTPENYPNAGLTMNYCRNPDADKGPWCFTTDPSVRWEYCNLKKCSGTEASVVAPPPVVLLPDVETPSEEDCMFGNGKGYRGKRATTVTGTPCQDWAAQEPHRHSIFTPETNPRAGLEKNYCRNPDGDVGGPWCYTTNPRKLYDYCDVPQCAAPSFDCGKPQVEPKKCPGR
Chain of Plasminogen (Homo sapiens) (P00747 581-810 limits assumed): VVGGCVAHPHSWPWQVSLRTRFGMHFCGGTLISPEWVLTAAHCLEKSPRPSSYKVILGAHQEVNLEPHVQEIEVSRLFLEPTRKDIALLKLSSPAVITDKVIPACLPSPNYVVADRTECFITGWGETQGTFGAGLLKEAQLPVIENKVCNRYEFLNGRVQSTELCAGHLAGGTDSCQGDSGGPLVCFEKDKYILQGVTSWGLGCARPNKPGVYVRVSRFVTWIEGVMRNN
Chain of Procathepsin L (Homo sapiens) (P07711 114-333 limits assumed): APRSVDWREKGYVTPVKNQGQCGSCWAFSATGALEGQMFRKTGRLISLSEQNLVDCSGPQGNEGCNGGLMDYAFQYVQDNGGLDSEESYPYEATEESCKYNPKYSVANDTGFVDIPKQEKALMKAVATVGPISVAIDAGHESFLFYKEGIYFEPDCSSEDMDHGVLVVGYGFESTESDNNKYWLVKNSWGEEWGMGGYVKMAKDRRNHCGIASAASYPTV
Chain of Tissue-type plasminogen activator (Homo sapiens) (P00750 36-562 limits assumed): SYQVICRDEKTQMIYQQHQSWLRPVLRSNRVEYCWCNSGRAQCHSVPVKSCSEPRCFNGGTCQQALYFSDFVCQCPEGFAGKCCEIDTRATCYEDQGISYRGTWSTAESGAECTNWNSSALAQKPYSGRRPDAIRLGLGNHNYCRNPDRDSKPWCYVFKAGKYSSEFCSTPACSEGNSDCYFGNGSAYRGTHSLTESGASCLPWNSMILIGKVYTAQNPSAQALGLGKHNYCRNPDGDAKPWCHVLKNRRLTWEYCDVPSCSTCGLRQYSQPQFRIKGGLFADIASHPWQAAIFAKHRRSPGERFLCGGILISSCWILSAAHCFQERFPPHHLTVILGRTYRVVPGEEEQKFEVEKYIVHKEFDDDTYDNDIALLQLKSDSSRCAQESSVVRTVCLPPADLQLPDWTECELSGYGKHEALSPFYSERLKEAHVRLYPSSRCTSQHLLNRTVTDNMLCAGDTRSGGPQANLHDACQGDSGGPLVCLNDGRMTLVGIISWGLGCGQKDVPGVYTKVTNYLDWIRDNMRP

In general, IC50 refers to the concentration that gives 50% inhibition. Broadly, the inhibition is the drop in the measured response relative to a control, in per cent. On to `Cc1ccc(CNC(=O)[C@H](CCc2ccccc2)NC(=O)[C@H](CCc2ccccc2)NC(=O)Cc2cccc(Oc3ccccc3)c2)cc1`, for which the 50% inhibitory concentration (IC50) in series [1] is 1.1 µM; in series [2], over 50 µM; in [4] it was over 20 µM; in series [5] it was over 20 µM. For the same compound, the inhibition in the series on HEK293 is 28%. In addition, the CC50 at 72 h in [3] was over 25 µM. Moreover, the inhibition entry (in series [6]; in series [7]; in series [8]; in the series listed under Homo sapiens [9]; in the series listed under Homo sapiens [10]; in series [11]) was “Active” each time. Moreover, the inhibition result (in series [12]; in [13]; on Trypsin (Homo sapiens); in [14]) was “Active” in each case.
On to `C[C@@H](O)[C@H](NC(=O)c1ccc(OCc2ccccc2)cc1)C(=O)N[C@@H](CCc1ccccc1)C(=O)NCc1ccccc1`, for which the IC50 in series [1] is 0.068 µM; in series [2], 0.71 µM; in series [4] it was over 20 µM; in [5], over 20 µM. This compound also came in with an inhibition in the series on HEK293 of 68%. In series [3], the CC50 at 72 h came out at 1.4 µM. Also, the inhibition result (in series [6]; in series [7]; in [8]; in the series listed under Homo sapiens [9]; in the series filed under Homo sapiens [10]; in series [11]) was “Active” each time. The inhibition entry (in [12]; in series [13]; at Trypsin (Homo sapiens); in series [14]) was “Active” throughout.
Regarding `CC(NC(=O)[C@H](CCc1ccccc1)NC(=O)[C@@H](NC(=O)c1ccc(OCc2ccccc2)cc1)[C@@H](C)O)c1ccccc1` (stereo partly drawn), the IC50 was over 100 µM in series [1], over 50 µM in series [2], over 20 µM in series [4] and over 20 µM in series [5]. Also, the CC50 at 72 h in [3] was 9 µM. For the same compound, the inhibition entry (in series [6]; in series [7]; in [8]; in the series filed under Homo sapiens [9]; in the series filed under Homo sapiens [10]; in [11]) was “Active” in each case. In addition, the inhibition result (in series [12]; in [13]; at Trypsin (Homo sapiens); in series [14]) was “Active” each time.
Turning to `Cc1ccc(CNC(=O)[C@H](CCc2ccccc2)NC(=O)[C@@H](NC(=O)C(=O)c2c[nH]c3ccccc23)[C@@H](C)O)cc1`, the IC50 in series [1] is 0.0073 µM; in [2], 0.09 µM; in series [4], over 20 µM; in series [5], over 20 µM. The same compound registered an inhibition in the series on HEK293 of 100%. In series [3], the CC50 at 72 h came to 0.136 µM. The inhibition result (in [6]; in [7]; in series [8]; in the series filed under Homo sapiens [9]; in the series filed under Homo sapiens [10]; in [11]) was “Active” each time. Further, the inhibition result (in [12]; in [13]; at Trypsin (Homo sapiens); in series [14]) was “Active” in each case.
`C[C@H](NC(=O)[C@@H](N)Cc1ccc(OCc2ccccc2)cc1)C(=O)N[C@@H](Cc1c[nH]c2ccccc12)C(=O)NCc1ccccc1` (H-Tyr(Bn)-Ala-Trp-NHBn): the IC50 in series [4] and in series [5] was over 20 µM throughout. For the same compound, the inhibition result (in series [6]; in [7]; in series [8]; in the series listed under Homo sapiens [9]; in the series listed under Homo sapiens [10]; in series [11]) was “Active” throughout. Moreover, the inhibition entry (in series [12]; in series [13]; at Trypsin (Homo sapiens); in series [14]) was “Active” throughout.
As to `COc1ccc(CNC(=O)[C@@H](NC(=O)[C@H](Cc2cc(OC)c(OC)c(OC)c2)NC(=O)Cc2cccc(Oc3ccccc3)c2)C(C)C)c(O)c1`, the figures for the IC50 in [1], in series [4] and in series [5] were 0.015 µM, over 20 µM and over 20 µM, respectively. The inhibition entry (in [6]; in series [7]; in series [8]; in the series filed under Homo sapiens [9]; in the series filed under Homo sapiens [10]; in series [11]) was “Active” in each case. Further, the inhibition entry (in series [12]; in [13]; at Trypsin (Homo sapiens); in series [14]) was “Active” in each case.
Take `C[C@@H](O)[C@H](NC(=O)c1ccc(OCc2ccccc2)cc1)C(=O)N[C@@H](CCc1ccccc1)C(=O)NCCc1cccs1`: the half-inhibitory concentration (IC50) in series [1] was 3.2 µM; in series [2], over 50 µM; in [4], over 20 µM; in [5] it was over 20 µM. The CC50 at 72 h in [3] was over 25 µM. For the same compound, the inhibition result (in series [6]; in series [7]; in series [8]; in the series listed under Homo sapiens [9]; in the series filed under Homo sapiens [10]; in [11]) was “Active” in each case. The inhibition entry (in series [12]; in [13]; at Trypsin (Homo sapiens); in series [14]) was “Active” in each case.
Turning to `Cc1ccccc1CCC(=O)N[C@H](C(=O)N[C@@H](CCc1ccccc1)C(=O)NCc1ccccc1Cl)[C@@H](C)O`, the figures for the IC50 in series [2], in series [4] and in [5] were 0.33 µM, over 20 µM and over 20 µM, respectively. Besides, in the series with HEK293, the inhibition came to 71%. Besides, the CC50 at 72 h in series [3] was found to be 2.7 µM. Also, the inhibition entry (in series [6]; in [7]; in [8]; in the series filed under Homo sapiens [9]; in the series listed under Homo sapiens [10]; in series [11]) was “Active” each time. Also, the inhibition result (in [12]; in series [13]; on Trypsin (Homo sapiens); in series [14]) was “Active” in each case.
Consider `Cc1ccsc1CNC(=O)[C@H](CCc1ccccc1)NC(=O)[C@@H](NC(=O)c1ccc(OCc2ccccc2)cc1)[C@@H](C)O`, for which the IC50 in [2] was 0.028 µM; in [4], over 20 µM; in [5], over 20 µM. In the series on HEK293, this compound displayed an inhibition of 81%. In addition, the CC50 at 72 h in series [3] stood at 0.11 µM. The inhibition entry (in series [6]; in [7]; in [8]; in the series filed under Homo sapiens [9]; in the series filed under Homo sapiens [10]; in [11]) was “Active” in each case. In addition, the inhibition entry (in [12]; in series [13]; on Trypsin (Homo sapiens); in series [14]) was “Active” throughout.

(Values after ChEMBL document CHEMBL1268915, “Optimization of a series of dipeptides with a P3 threonine residue as non-covalent inhibitors of the chymotrypsin-like activity of the human 20S proteasome” (Bioorg Med Chem Lett, 2010).)
